Experimental data reported in ChEMBL document CHEMBL1135500, “Highly antibacterial active aminoacyl penicillin conjugates with acylated bis-catecholate siderophores based on secondary diamino acids and related compounds” (2002).
In brackets after ≈: the same amount, converted by molar mass.

How the values were obtained:
Assay type in all cases: functional
Escherichia coli = experiment: In vitro antibacterial activity against ATCC 25922 strain of Escherichia coli
How it was run: (§1)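 MIC by microbroth dilution in Mueller-Hinton broth following NCCLS guidelines.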

Klebsiella pneumoniae = experiment: In vitro antibacterial activity against ATCC 100331 strain of Klebsiella pneumoniae; how it was run: as §1
Pseudomonas aeruginosa [1] = experiment: In vitro antibacterial activity against SG 137 strain of Pseudomonas aeruginosa; how it was run: as §1
Serratia marcescens = experiment: In vitro antibacterial activity against SG 621 strain of Serratia marcescens; how it was run: as §1
Staphylococcus aureus = experiment: In vitro antibacterial activity against SG 511 strain of Staphylococcus aureus; how it was run: as §1
[2] = tested on: Stenotrophomonas maltophilia; experiment: In vitro antibacterial activity against GN 12873 strain of Stenotrophomonas maltophilia; how it was run: as §1
Pseudomonas aeruginosa [3] = experiment: In vitro antibacterial activity against ATCC 27853 strain of Pseudomonas aeruginosa; how it was run: as §1

Row | SMILES | MIC (Escherichia coli) [µg/mL] | MIC (Klebsiella pneumoniae) [µg/mL] | MIC (Pseudomonas aeruginosa [1]) [µg/mL] | MIC (Serratia marcescens) [µg/mL] | MIC (Staphylococcus aureus) [µg/mL] | MIC [2] [µg/mL] | MIC (Pseudomonas aeruginosa [3]) [µg/mL]
1 | CC1(C)S[C@@H]2[C@H](NC(=O)[C@H](NC(=O)N3CCNC3=O)c3ccccc3)C(=O)N2[C@H]1C(=O)O [AZLOCILLIN] | 6.25 (≈ 13.5 µM) | 6.25 (≈ 13.5 µM) | 6.25 (≈ 13.5 µM) | 50 (≈ 108 µM) | 0.4 (≈ 0.867 µM) | 25 (≈ 54.2 µM) | 6.25 (≈ 13.5 µM)
2 | COC(=O)Oc1cc(Cl)cc(C(=O)N(C)CCCN(CC(=O)NC(C(=O)NC2C(=O)N3C2SC(C)(C)C3C(=O)O)c2ccccc2)C(=O)c2cc(Cl)cc(OC(=O)OC)c2OC(=O)OC)c1OC(=O)OC (stereo unspecified) | 0.05 (≈ 0.0476 µM) | < 0.005 | < 0.005 | 0.02 (≈ 0.019 µM) | 12.5 (≈ 11.9 µM) | 0.02 (≈ 0.019 µM) | 0.1 (≈ 0.0952 µM)
3 | C[C@@H](O)[C@H]1C(=O)N2C(C(=O)O)=C(S[C@@H]3CN[C@H](C(=O)N(C)C)C3)[C@H](C)[C@H]12 [MEROPENEM] | 0.04 (≈ 0.104 µM) | 0.04 (≈ 0.104 µM) | 0.2 (≈ 0.522 µM) | 0.06 (≈ 0.156 µM) | 0.1 (≈ 0.261 µM) | > 100 | 0.4 (≈ 1.04 µM)
4 | COC(=O)Oc1cccc(C(=O)N(CCCn2c(=O)oc3c(OC(=O)OC)cccc3c2=O)C(C)CCC(=O)NC(C(=O)NC2C(=O)N3C2SC(C)(C)C3C(=O)O)c2ccccc2)c1OC(=O)OC (stereo unspecified) | 1.56 (≈ 1.6 µM) | 0.2 (≈ 0.205 µM) | 0.1 (≈ 0.102 µM) | 0.1 (≈ 0.102 µM) | 1.56 (≈ 1.6 µM) | 0.4 (≈ 0.409 µM) | 3.12 (≈ 3.19 µM)
5 | COC(=O)Oc1cccc2c(=O)n(CCC(=O)Nc3cc(NC(=O)CCn4c(=O)oc5c(OC(=O)OC)cccc5c4=O)cc(C(=O)NC(C(=O)NC4C(=O)N5C4SC(C)(C)C5C(=O)O)c4ccc(O)cc4)c3)c(=O)oc12 (stereo unspecified) | 6.25 (≈ 5.78 µM) | 6.25 (≈ 5.78 µM) | 6.25 (≈ 5.78 µM) | 50 (≈ 46.2 µM) | 0.4 (≈ 0.37 µM) | 25 (≈ 23.1 µM) | 6.25 (≈ 5.78 µM)
6 | CC(=O)Oc1cccc(C(=O)NCCN(CC(=O)NC(C(=O)NC2C(=O)N3C2SC(C)(C)C3C(=O)O)c2ccccc2)C(=O)c2cccc(OC(C)=O)c2OC(C)=O)c1OC(C)=O (stereo unspecified) | 0.78 (≈ 0.877 µM) | 0.1 (≈ 0.112 µM) | 0.4 (≈ 0.449 µM) | 0.78 (≈ 0.877 µM) | 3.12 (≈ 3.51 µM) | 0.78 (≈ 0.877 µM) | 0.78 (≈ 0.877 µM)
7 | COC(=O)Oc1cccc2c(=O)n(-c3cc(C(=O)NC(C(=O)NC4C(=O)N5C4SC(C)(C)C5C(=O)O)c4ccccc4)cc(-n4c(=O)oc5c(OC(=O)OC)cccc5c4=O)c3)c(=O)oc12 (stereo unspecified) | 25 (≈ 27.1 µM) | 6.25 (≈ 6.77 µM) | 0.2 (≈ 0.216 µM) | 12.5 (≈ 13.5 µM) | 25 (≈ 27.1 µM) | 0.78 (≈ 0.844 µM) | 1.56 (≈ 1.69 µM)
8 | COC(=O)Oc1cc(Cl)c(Cl)c(C(=O)N(C)CCCN(CC(=O)NC(C(=O)NC2C(=O)N3C2SC(C)(C)C3C(=O)O)c2ccccc2)C(=O)c2c(Cl)c(Cl)cc(OC(=O)OC)c2OC(=O)OC)c1OC(=O)OC (stereo unspecified) | 0.02 (≈ 0.0179 µM) | < 0.005 | 0.05 (≈ 0.0447 µM) | 0.05 (≈ 0.0447 µM) | 3.12 (≈ 2.79 µM) | 0.05 (≈ 0.0447 µM) | 0.1 (≈ 0.0893 µM)
9 | CC(=O)Oc1cccc(C(=O)NCCCCN(Cc2ccccc2C(=O)NC(C(=O)NC2C(=O)N3C2SC(C)(C)C3C(=O)O)c2ccccc2)C(=O)c2cccc(OC(C)=O)c2OC(C)=O)c1OC(C)=O (stereo unspecified) | 0.4 (≈ 0.402 µM) | < 0.05 | 0.1 (≈ 0.101 µM) | 0.4 (≈ 0.402 µM) | 0.78 (≈ 0.785 µM) | < 0.05 | 0.2 (≈ 0.201 µM)
10 | CC(=O)Oc1cccc(C(=O)N(C)CCCN(CC(=O)NC(C(=O)NC2C(=O)N3C2SC(C)(C)C3C(=O)O)c2ccccc2)C(=O)c2cccc(OC(C)=O)c2OC(C)=O)c1OC(C)=O (stereo unspecified) | 0.02 (≈ 0.0218 µM) | < 0.005 | 0.005 (≈ 0.00545 µM) | 0.05 (≈ 0.0545 µM) | 3.12 (≈ 3.4 µM) | 0.02 (≈ 0.0218 µM) | 0.08 (≈ 0.0872 µM)
11 | COC(=O)Oc1cccc2c(=O)n(CCC(=O)Nc3cc(NC(=O)CCn4c(=O)oc5c(OC(=O)OC)cccc5c4=O)cc(C(=O)NC(C(=O)NC4C(=O)N5C4SC(C)(C)C5C(=O)O)c4ccccc4)c3)c(=O)oc12 (stereo unspecified) | 6.25 (≈ 5.86 µM) | 0.2 (≈ 0.188 µM) | 0.05 (≈ 0.0469 µM) | 3.12 (≈ 2.93 µM) | 6.25 (≈ 5.86 µM) | 1.56 (≈ 1.46 µM) | 0.2 (≈ 0.188 µM)
12 | CC(=O)Oc1cccc(C(=O)NCCCCN(Cc2ccc(OCC(=O)NC(C(=O)NC3C(=O)N4C3SC(C)(C)C4C(=O)O)c3ccccc3)cc2)C(=O)c2cccc(OC(C)=O)c2OC(C)=O)c1OC(C)=O (stereo unspecified) | 0.78 (≈ 0.762 µM) | < 0.05 | 0.2 (≈ 0.195 µM) | 6.25 (≈ 6.1 µM) | 1.56 (≈ 1.52 µM) | 0.2 (≈ 0.195 µM) | 6.25 (≈ 6.1 µM)
13 | COC(=O)Oc1cc(Br)cc(C(=O)N(C)CCCN(CC(=O)NC(C(=O)NC2C(=O)N3C2SC(C)(C)C3C(=O)O)c2ccccc2)C(=O)c2cc(Br)cc(OC(=O)OC)c2OC(=O)OC)c1OC(=O)OC (stereo unspecified) | < 0.005 | < 0.005 | < 0.005 | 0.02 (≈ 0.0175 µM) | 6.25 (≈ 5.48 µM) | 0.02 (≈ 0.0175 µM) | 0.05 (≈ 0.0439 µM)
14 | CC(=O)Oc1cccc(C(=O)NCCCCN(CC(=O)NC(C(=O)NC2C(=O)N3C2SC(C)(C)C3C(=O)O)c2ccc(O)cc2)C(=O)c2cccc(OC(C)=O)c2OC(C)=O)c1OC(C)=O (stereo unspecified) | 0.01 (≈ 0.0107 µM) | < 0.005 | 0.01 (≈ 0.0107 µM) | < 0.005 | 5 (≈ 5.35 µM) | 0.005 (≈ 0.00535 µM) | 0.16 (≈ 0.171 µM)
15 | CC(=O)Oc1ccc(C(=O)NCCCCN(CC(=O)NC(C(=O)NC2C(=O)N3C2SC(C)(C)C3C(=O)O)c2ccccc2)C(=O)c2ccc(OC(C)=O)c(OC(C)=O)c2)cc1OC(C)=O (stereo unspecified) | 0.78 (≈ 0.85 µM) | 0.4 (≈ 0.436 µM) | 0.2 (≈ 0.218 µM) | 3.12 (≈ 3.4 µM) | 0.78 (≈ 0.85 µM) | 50 (≈ 54.5 µM) | 0.78 (≈ 0.85 µM)
16 | COC(=O)Oc1cccc(C(=O)N(CCCCn2c(=O)oc3c(OC(=O)OC)cccc3c2=O)CC(=O)NC(C(=O)NC2C(=O)N3C2SC(C)(C)C3C(=O)O)c2ccccc2)c1OC(=O)OC (stereo unspecified) | 0.01 (≈ 0.0105 µM) | < 0.005 | 0.04 (≈ 0.0421 µM) | < 0.005 | 2.5 (≈ 2.63 µM) | 0.04 (≈ 0.0421 µM) | 0.156 (≈ 0.164 µM)
17 | COC(=O)Oc1cccc(C(=O)N(C)CCCN(CC(=O)NC(C(=O)NC2C(=O)N3C2SC(C)(C)C3C(=O)O)c2ccccc2)C(=O)c2cccc(OC(=O)OC)c2OC(=O)OC)c1OC(=O)OC (stereo unspecified) | 0.02 (≈ 0.0204 µM) | 0.005 (≈ 0.00509 µM) | 0.04 (≈ 0.0407 µM) | 0.02 (≈ 0.0204 µM) | 5 (≈ 5.09 µM) | 0.08 (≈ 0.0815 µM) | 0.31 (≈ 0.316 µM)
18 | CC(=O)Oc1cccc(C(=O)N(C)CCCN(Cc2ccccc2C(=O)NC(C(=O)NC2C(=O)N3C2SC(C)(C)C3C(=O)O)c2ccccc2)C(=O)c2cccc(OC(C)=O)c2OC(C)=O)c1OC(C)=O (stereo unspecified) | 1.56 (≈ 1.57 µM) | 0.2 (≈ 0.201 µM) | 0.04 (≈ 0.0402 µM) | 0.24 (≈ 0.241 µM) | 6.25 (≈ 6.29 µM) | < 0.05 | 0.4 (≈ 0.402 µM)
19 | CC(=O)Oc1cccc(C(=O)NCCCCN(CC(=O)NC(C(=O)NC2C(=O)N3C2SC(C)(C)C3C(=O)O)c2ccccc2)C(=O)c2cccc(OC(C)=O)c2OC(C)=O)c1OC(C)=O (stereo unspecified) | < 0.005 | < 0.005 | < 0.005 | < 0.005 | 5 (≈ 5.45 µM) | 0.005 (≈ 0.00545 µM) | 0.05 (≈ 0.0545 µM)
20 | CC1(C)S[C@@H]2[C@H](NC(=O)[C@H](N)c3ccccc3)C(=O)N2[C@H]1C(=O)O [AMPICILLIN] | 6.25 (≈ 17.9 µM) | 6.25 (≈ 17.9 µM) | > 100 | 25 (≈ 71.5 µM) | 0.4 (≈ 1.14 µM) | > 100 | > 100
21 | CC(=O)Oc1cccc(C(=O)Nc2cc(NC(=O)c3cccc(OC(C)=O)c3OC(C)=O)cc(C(=O)NC(C(=O)NC3C(=O)N4C3SC(C)(C)C4C(=O)O)c3ccccc3)c2)c1OC(C)=O (stereo unspecified) | 100 (≈ 108 µM) | 3.12 (≈ 3.38 µM) | 0.4 (≈ 0.433 µM) | – | 25 (≈ 27.1 µM) | 1.56 (≈ 1.69 µM) | 3.12 (≈ 3.38 µM)
